Measurements as given in ChEMBL document CHEMBL1138784, “Rational design, synthesis, and biological evaluation of bis(pyrimido[5,6,1-de]acridines) and bis(pyrazolo[3,4,5-kl]acridine-5-carboxamides) as new anticancer agents” (J Med Chem, 2004).

Tests used:
[1] = test system: SW-620; assay: Percent growth of colon SW-620 cell line was determined at 10e-5 M concentration after 48 hr of exposing; assay type: functional, Homo sapiens
In short: (§1)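 NCI sulforhodamine B screen. Cells seeded by growth rate, 24 h drug-free, then 48 h exposure to 10^-8, 10^-6 or 10^-5 M. Protein-stain optical density expressed as percent growth relative to untreated control (100%); negative values indicate cell kill.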

[2] = test system: SNB-19; assay: Percent growth of CNS SNB-19 cell line was determined at 10e-6 M concentration after 48 hr of exposing; assay type: functional, Homo sapiens; in short: as §1
[3] = Cytotoxicity against human PC3 cancer cell line was determined after 1 hr; assay type: cell-based; conditions: Cancer cell lines
In short: (§2)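 MTT colorimetric assay. Cells seeded by growth characteristics and preincubated 24 h, then exposed to drug for 1 h or 144 h at 37 °C, 5% CO2. H460M, MKN45 and PC-3 were grown in RPMI 1640 with 10% FCS. HCT116 was grown in D-MEM with 10% FBS and 2 mM glutamine.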

[4] = test system: LoVo; assay: Cytotoxicity against doxorubicin resistant LoVo cell line was determined against 144 hrs; assay type: functional, cell-based; conditions: Homo sapiens
In short: (§3)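 MTT assay on doxorubicin-sensitive LoVo and resistant LoVo/Dx cells, 24 h preincubation, then 1 h or 144 h drug exposure at 37 °C, 5% CO2. IC50 in nM. Resistance index is IC50 on LoVo/Dx divided by IC50 on LoVo.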

[5] = test system: SNB-19; assay: Percent growth of CNS SNB-19 cell line was determined at 10e-5 M concentration after 48 hr of exposing; assay type: functional, Homo sapiens; in short: as §1
[6] = test system: MCF7; assay: Percent growth of breast MCF-7 cell line was determined at 10e-5 M concentration after 48 hr of exposing; assay type: functional, Homo sapiens
[7] = test system: 786-0; assay: Percent growth of renal 786-O cell line was determined at 10e-5 M concentration after 48 hr of exposing; assay type: functional, Homo sapiens; in short: as §1
[8] = test system: HT-29; assay: Cytotoxicity is determined as the concentration required to inhibit the growth of human colon adenocarcinoma (HT-29) cell line; assay type: functional, cell-based
[9] = test system: NCI-H460; assay: Percent growth of lung NCI-H460 cell line was determined at 10e-8 M concentration after 48 hr of exposing; assay type: functional, Homo sapiens; in short: as §1
[10] = Cytotoxicity against human LoVo cancer cell line was determined after 1 hr; assay type: cell-based; in short: as §3
[11] = test system: LoVo; assay: Ratio of IC50 against sensitive LoVo cell line and that of doxorubicin resistance LoVo cell line was determined after 1 hr exposure; assay type: functional, Homo sapiens
[12] = test system: MOLT-4; assay: Percent growth of leukemia MOLT-4 cell line was determined at 10e-8 M concentration after 48 hr of exposing; assay type: functional, Homo sapiens; in short: as §1
[13] = test system: SW-620; assay: Percent growth of colon SW-620 cell line was determined at 10e-8 M concentration after 48 hr of exposing; assay type: functional, Homo sapiens; in short: as §1
[14] = test system: NCI-H460; assay: Percent growth of lung NCI-H460 cell line was determined at 10e-6 M concentration after 48 hr of exposing; assay type: functional, Homo sapiens; in short: as §1
[15] = test system: MOLT-4; assay: Percent growth of leukemia MOLT-4 cell line was determined at 10e-6 M concentration after 48 h of exposing; assay type: functional, Homo sapiens; in short: as §1
[16] = test system: MKN-45; assay: Cytotoxicity against human MKN45 cancer cell line was determined after 144 hr; assay type: functional, cell-based; conditions: MKN-45, 144 h; in short: as §2
[17] = Percent growth of melanoma LOX IMV1 cell line was determined at 10e-5 M concentration after 48 hr of exposing; assay type: functional, Homo sapiens; in short: as §1
[18] = test system: DU-145; assay: Percent growth of prostate DU-145 cell line was determined at 10e-6 M concentration after 48 hr of exposing; assay type: functional, Homo sapiens
[19] = test system: LoVo; assay: Cytotoxicity against human LoVo cancer cell line was determined after 144 hr; assay type: functional, cell-based; in short: as §3
[20] = test system: NCI-H460; assay: Percent growth of lung NCI-H460 cell line was determined at 10e-5 M concentration after 48 hr of exposing; assay type: functional, Homo sapiens; in short: as §1
[21] = test system: MCF7; assay: Percent growth of breast MCF-7 cell line was determined at 10e-6 M concentration after 48 h of exposing; assay type: functional, Homo sapiens
[22] = Percent growth of melanoma LOX IMV1 cell line was determined at 10e-8 M concentration after 48 hr of exposing; assay type: functional, Homo sapiens; in short: as §1
[23] = test system: SNB-19; assay: Percent growth of CNS SNB-19 cell line was determined at 10e-8 M concentration after 48 hr of exposing; assay type: functional, Homo sapiens; in short: as §1
[24] = test system: 786-0; assay: Percent growth of renal 786-O cell line was determined at 10e-6 M concentration after 48 h of exposing; assay type: functional, Homo sapiens; in short: as §1
[25] = Cytotoxicity against human H460M cancer cell line was determined after 1 hr; assay type: cell-based; conditions: Cancer cell lines; in short: as §2
[26] = test system: OVCAR-4; assay: Percent growth of ovarian OVCAR-4 cell line was determined at 10e-5 M concentration after 48 hr of exposing; assay type: functional, Homo sapiens; in short: as §1
[27] = test system: 786-0; assay: Percent growth of renal 786-O cell line was determined at 10e-8 M concentration after 48 h of exposing; assay type: functional, Homo sapiens; in short: as §1
[28] = test system: DU-145; assay: Percent growth of prostate DU-145 cell line was determined at 10e-5 M concentration after 48 hr of exposing; assay type: functional, Homo sapiens
[29] = test system: MOLT-4; assay: Percent growth of leukemia MOLT-4 cell line was determined at 10e-5 M concentration after 48 hr of exposing; assay type: functional, Homo sapiens; in short: as §1
[30] = test system: Nucleic Acid; assay: Binding site preference is determined as the ratio of Poly (dA-dT)2 to Poly (dG-dC)2; assay type: nucleic-acid assay
In short: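 Ethidium displacement fluorometry at pH 7.0 (10 mM Na2HPO4, 10 mM NaH2PO4, 1 mM EDTA) with 1.26 μM ethidium bromide and 1 μM [poly(dA-dT)]2 or [poly(dG-dC)]2, 20 °C. Ex 546 nm, em 595 nm, drug added serially from a DMSO stock. Preference taken from the [AT]/[GC] ratio of C50 values, counted significant only below 0.7 or above 1.3.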

[31] = test system: OVCAR-4; assay: Percent growth of ovarian OVCAR-4 cell line was determined at 10e-6 M concentration after 48 hr of exposing; assay type: functional, Homo sapiens; in short: as §1
[32] = test system: SW-620; assay: Percent growth of colon SW-620 cell line was determined at 10e-6 M concentration after 48 hr of exposing; assay type: functional, Homo sapiens; in short: as §1
[33] = Cytotoxicity against human H460M cancer cell line was determined after 144 hr; assay type: functional, cell-based; conditions: Cancer cell lines; in short: as §2
[34] = test system: MCF7; assay: Percent growth of breast MCF-7 cell line was determined at 10e-8 M concentration after 48 hr of exposing; assay type: functional, Homo sapiens
[35] = Cytotoxicity against human MKN45 cancer cell line was determined after 1 hr; assay type: cell-based; conditions: Cancer cell lines; in short: as §2
[36] = Percent growth of melanoma LOX IMV1 cell line was determined at 10e-6 M concentration after 48 hr of exposing; assay type: functional, Homo sapiens; in short: as §1
[37] = Cytotoxicity against doxorubicin resistant LoVo cell line was determined against 1 hour; assay type: cell-based; conditions: Homo sapiens; in short: as §3
[38] = test system: PC-3; assay: Cytotoxicity against human PC3 cancer cell line was determined after 144 hr; assay type: functional, cell-based; conditions: PC-3, 144 h; in short: as §2
[39] = test system: DU-145; assay: Percent growth of prostate DU-145 cell line was determined at 10e-8 M concentration after 48 h of exposing; assay type: functional, Homo sapiens
[40] = test system: HCT-116; assay: Cytotoxicity against human HCT116 cancer cell line was determined after 144 hr; assay type: functional, cell-based; conditions: HCT-116, 144 h; in short: as §2
[41] = Cytotoxicity against human HCT116 cancer cell line was determined after 1 hr; assay type: cell-based; conditions: HCT-116, 1 h; in short: as §2
[42] = test system: OVCAR-4; assay: Percent growth of ovarian OVCAR-4 cell line was determined at 10e-8 M concentration after 48 hr of exposing; assay type: functional, Homo sapiens; in short: as §1

Compound: COc1ccc2c(c1)-c1nn(CCN(C)C)c3ccc(C(=O)NCCCN(C)CCCNC(=O)c4ccc5c6c(c7cc(OC)ccc7nc46)NN5CCN(C)C)c(c13)N2
- Growth [1]: -39%
- Growth [2]: 0%
- IC50 [3]: > 100 nM
- IC50 [4]: 290 nM
- Growth [5]: -37%
- Growth [6]: -18%
- Growth [7]: -33%
- IC50 [8]: 3 nM
- Growth [9]: 23%
- IC50 [10]: 53 nM
- Resistance index [11]: 58
- Growth [12]: 19%
- Growth [13]: 44%
- Growth [14]: 3%
- Growth [15]: -28%
- IC50 [16]: 13 nM
- Growth [17]: -80%
- Growth [18]: -8%
- IC50 [19]: 5.1 nM
- Growth [20]: -58%
- Growth [21]: 7%
- Growth [22]: 46%
- Growth [23]: 47%
- Growth [24]: 11%
- IC50 [25]: 26 nM
- Growth [26]: -54%
- Growth [27]: 53%
- Growth [28]: -21%
- Growth [29]: -28%
- Binding site preference [30]: 5.5
- Growth [31]: -5%
- Growth [32]: 3%
- IC50 [33]: 4.3 nM
- Growth [34]: 66%
- IC50 [35]: 51 nM
- Growth [36]: 3%
- IC50 [37]: 3100 nM
- IC50 [38]: 39 nM
- Growth [39]: 70%
- IC50 [40]: 43 nM
- IC50 [41]: 120 nM
- Growth [42]: 71%

Compound: CN(C)CCn1c(=O)c2ccc(NCCCN(C)CCCNc3ccc4c(=O)n(CCN(C)C)c(=O)n5c6ccc(O)cc6c(=O)c3c45)c3c(=O)c4cc(O)ccc4n(c1=O)c23
- Growth [1]: -8%
- Growth [2]: -4%
- IC50 [3]: 2 nM
- IC50 [4]: 59 nM
- Growth [5]: -17%
- Growth [6]: -32%
- Growth [7]: -52%
- IC50 [8]: < 0.1 nM
- Growth [9]: 11%
- IC50 [10]: 98 nM
- Resistance index [11]: 8.3
- Growth [12]: -4%
- Growth [13]: 36%
- Growth [14]: -23%
- Growth [15]: -37%
- IC50 [16]: < 0.001 nM
- Growth [17]: -77%
- Growth [18]: -6%
- IC50 [19]: 3.9 nM
- Growth [20]: -60%
- Growth [21]: -1%
- Growth [22]: 20%
- Growth [23]: 34%
- Growth [24]: 1%
- IC50 [25]: < 0.001 nM
- Growth [26]: -36%
- Growth [27]: 36%
- Growth [28]: -42%
- Growth [29]: -60%
- Binding site preference [30]: 1.7
- Growth [31]: -37%
- Growth [32]: 10%
- IC50 [33]: < 0.001 nM
- Growth [34]: 16%
- IC50 [35]: < 0.001 nM
- Growth [36]: -50%
- IC50 [37]: 810 nM
- IC50 [38]: 0.01 nM
- Growth [39]: 32%
- IC50 [40]: < 0.001 nM
- IC50 [41]: 0.06 nM
- Growth [42]: 42%

Compound: CN(C)CCn1c(=O)c2ccc(NCCCN(C)CCCNc3ccc4c(=O)n(CCN(C)C)c(=O)n5c6ccc([N+](=O)[O-])cc6c(=O)c3c45)c3c(=O)c4cc([N+](=O)[O-])ccc4n(c1=O)c23
- Growth [1]: -16%
- Growth [2]: -25%
- IC50 [3]: 11 nM
- IC50 [4]: 67 nM
- Growth [5]: -66%
- Growth [6]: -55%
- Growth [7]: -63%
- IC50 [8]: < 0.1 nM
- Growth [9]: 10%
- IC50 [10]: 42 nM
- Resistance index [11]: 9
- Growth [12]: -2%
- Growth [13]: 42%
- Growth [14]: -36%
- Growth [15]: -31%
- IC50 [16]: 0.29 nM
- Growth [17]: -69%
- Growth [18]: -13%
- IC50 [19]: 7.6 nM
- Growth [20]: -60%
- Growth [21]: -2%
- Growth [22]: 16%
- Growth [23]: 37%
- Growth [24]: -4%
- IC50 [25]: 0.93 nM
- Growth [26]: -65%
- Growth [27]: 33%
- Growth [28]: -83%
- Growth [29]: -50%
- Binding site preference [30]: 2.4
- Growth [31]: -54%
- Growth [32]: 5%
- IC50 [33]: 0.19 nM
- Growth [34]: 21%
- IC50 [35]: 1.3 nM
- Growth [36]: -56%
- IC50 [37]: 380 nM
- IC50 [38]: 4.5 nM
- Growth [39]: 35%
- IC50 [40]: 1.1 nM
- IC50 [41]: 2.9 nM
- Growth [42]: 31%
